{"data": "Measured values pooled from the literature", "target": "Testis-specific serine/threonine-protein kinase 3 (TSSK3, Homo sapiens, UniProt Q96PN8)", "Sequence (Q96PN8 1-268, as in one of the studies)": "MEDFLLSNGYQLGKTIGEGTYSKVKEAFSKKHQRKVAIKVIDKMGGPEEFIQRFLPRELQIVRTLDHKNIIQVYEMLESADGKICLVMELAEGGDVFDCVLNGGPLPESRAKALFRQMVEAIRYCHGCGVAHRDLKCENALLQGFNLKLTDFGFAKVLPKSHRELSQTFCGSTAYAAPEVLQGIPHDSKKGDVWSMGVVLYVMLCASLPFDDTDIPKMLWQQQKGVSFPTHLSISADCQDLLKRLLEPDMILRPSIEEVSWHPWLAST", "note": "Each line is one published result; the experiments were not run side by side."}
{"Compound": "Cc1ccc(C(=O)Nc2ccc(CN3CCN(C)CC3)c(C(F)(F)F)c2)cc1C#Cc1cnc2cccnn12", "test": "enzyme activity, inhibitor", "setting": "23.5 nM", "measurement": "remaining activity", "value": "84%"}
{"Compound": "O=C(Nc1cnn(-c2csc(C(=O)NC3COC3)c2)c1)Nc1ccccc1Cl", "test": "enzyme activity, inhibitor", "setting": "5 µM", "measurement": "remaining activity", "value": "97.7%"}
{"Compound": "Nc1ncnc2occ(-c3ccc(NC(=O)Nc4cc(C(F)(F)F)ccc4F)cc3)c12", "test": "cell-free assay, inhibitor", "setting": "20 µM", "measurement": "remaining signal", "value": "39%"}
{"Compound": "CC(C)(O)[C@H]1CC[C@H](Nc2ccc3ncc(-c4cccc(C(F)(F)F)c4)n3n2)CC1", "test": "enzyme activity, inhibitor", "setting": "1 µM", "measurement": "remaining activity", "value": "110%"}
{"Compound": "CC1CCCN1c1nccc(-c2cnn3ncccc23)n1 (stereo not shown)", "test": "binding", "setting": "1 µM", "measurement": "remaining binding", "value": "99%"}
{"Compound": "COc1cc(Cl)c(C(=O)N[C@@H](CN[C@H]2CC[C@@H](N)CC2)Cc2ccc(C#N)cc2)cc1-c1ccc(CN[C@H](C)c2ccc(C)cc2)o1", "test": "enzyme activity, inhibitor", "setting": "1 µM", "measurement": "remaining activity", "value": "97%"}
{"Compound": "CSc1cccnc1N1CCN(Cc2nc3ccccc3[nH]2)CC1", "test": "cell-free assay, competition with immobilised ligand", "setting": "1 µM", "measurement": "remaining binding", "value": "98%"}
{"Compound": "CN1CC(Oc2cnc(C#N)cc2-c2ccn3nc(NC(=O)C4CC4)cc3c2)C1", "test": "enzyme activity, inhibitor", "setting": "1 µM", "measurement": "inhibition", "value": "-3%"}
{"Compound": "Cc1sc(C(=O)NC2COC2)cc1-n1cc(NC(=O)Nc2c(F)cccc2Cl)cn1", "test": "enzyme activity, inhibitor", "setting": "10 µM", "measurement": "remaining activity", "value": "100%"}
{"Compound": "CO[C@H]1CC[C@H](CNc2ccc(S(=O)(=O)NC(=O)c3ccc(N4CCN(CC5=C(c6ccc(Cl)cc6)CC(C)(C)CC5)CC4)cc3Oc3cnc4[nH]ccc4c3)cc2[N+](=O)[O-])CC1", "test": "cell-free assay, competition with immobilised ligand", "setting": "1 µM", "measurement": "remaining binding", "value": "70%"}
